Shown are actives, neighbours in structure and some others; about 2.6% of the full set was active somewhere.
SENP8 block-1: SENP8 protease inhibitors, primary screen, biochemical, luminescence; purified SENP8, Z-RLRGG-aminoluciferin cleavage; inhibition, % at 10 µM; hit rate 1.2% among 330,000; AID 2540, 2010; in the data active = inhibition above about 50%
Target sequence (Q96LD8 whole entry, looked up): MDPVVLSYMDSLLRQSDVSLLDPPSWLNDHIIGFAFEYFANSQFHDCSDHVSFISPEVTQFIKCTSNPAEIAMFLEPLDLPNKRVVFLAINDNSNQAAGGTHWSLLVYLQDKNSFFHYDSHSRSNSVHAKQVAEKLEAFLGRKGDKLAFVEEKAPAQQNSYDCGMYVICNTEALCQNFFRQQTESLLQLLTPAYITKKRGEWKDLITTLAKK
SENP7 inh: SENP7 protease inhibitors, primary screen, biochemical, luminescence, uHTS | recombinant SENP7, Z-RLRGG-aminoluciferin luminescence, 40 min | inhibition, % at 5 µM | hit rate 1.5% among 330,000 | AID 434973, 2010;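 active = inhibition above about 50% at the single test dose, limit read from the data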;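 note: plate controls were DMSO with enzyme for no effect and no enzyme buffer wells for full effect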
SENP6 block: SENP6 protease inhibitors, primary screen, biochemical, luminescence, uHTS. Recombinant SENP6 catalytic domain, aminoluciferin luminescence. hit rate 1.8% among 330,000. inhibition, % at 10 µM. AID 2599, 2010. Sentrin-specific protease 6 (Homo sapiens), Q9GZR1;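 active = inhibition above about 50% at the single tested dose, limit read from the data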;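 note: plate controls were DMSO wells with enzyme for no effect and DMSO wells lacking enzyme for full effect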
SENP8 block-2: human SENP8 protease inhibitors, primary screen, biochemical, fluorescence, Nedd8 protein substrate, uHTS | Sentrin-specific protease 8 (Homo sapiens), Q96LD8 | recombinant SENP8 | inhibition, % at 20 µM | hit rate 0.64% among 360,000; in the data active = inhibition mostly above about 40%, no sharp cut-off; inactive = mostly below about 27%
Platelet DG rel: inhibitors of platelet dense granule secretion, primary screen, cell-based, MLPCN, human platelets; human platelet-rich plasma, SFLLRN dense granule ATP release, luminescence; inhibition, %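 (compounds screened at 7.5 µM in platelet-rich plasma)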; hit rate 0.22% among 300,000; AID 1663, 2009;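 active = mean replicate score, as percent of positive control, at or above 50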
SENP1 inh: human SENP1 catalytic domain inhibitors, primary screen, biochemical, FRET, uHTS; Sentrin-specific protease 1 (Homo sapiens), Q9P0U3; recombinant SENP1 catalytic domain, CyPet-SUMO1-YPet FRET cleavage; inhibition, % at 10 µM; hit rate 0.21% among 360,000; AID 624204, 2012;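 active = inhibition at least 30% at 10 µM, raw YFP signal under a set limit, fluorescence ratio 0.5 to 1.5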;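 note: 0% = enzyme with DMSO and 100% = no enzyme wells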
Target sequence (Q9P0U3 419-644 limits assumed): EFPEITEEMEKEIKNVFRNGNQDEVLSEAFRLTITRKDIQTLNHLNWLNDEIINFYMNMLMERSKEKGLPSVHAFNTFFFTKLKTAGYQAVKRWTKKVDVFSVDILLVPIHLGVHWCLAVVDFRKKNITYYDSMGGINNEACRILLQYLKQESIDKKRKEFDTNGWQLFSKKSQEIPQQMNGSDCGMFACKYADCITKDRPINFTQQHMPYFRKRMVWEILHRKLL
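Compound: 10 µM single point, 0.5% DMSO; Test system: hSENP1 catalytic domain, recombinant; Timing: 50 min reaction at room temperature; Technique: FRET, CFP and YFP emission; Control set: no-enzyme wells low, DMSO-plus-enzyme wells high control.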
SENP8 conf: SENP8 protease inhibitors, retest, confirmation, biochemical, luminescence, single concentration; shares compounds with SENP7 inh; Recombinant SENP8, Z-RLRGG-aminoluciferin luminescence, 60 min; inhibition, % at 12.5 µM; hit rate 40% among 6,200; AID 488912, 2010;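 active = mean inhibition across replicates above about 50%, limit read from the data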
SENP6 confirm: SENP6 protease inhibitors, confirmation, biochemical, luminescence, single concentration. hit rate 58% among 6,200. recombinant SENP6, Z-RLRGG-aminoluciferin luminescence. inhibition, % at 12.5 µM. shares compounds with SENP7 inh
SENP7 confirm: SENP7 protease inhibitors, retest, confirmation, biochemical, luminescence, single concentration; inhibition, % at 12.5 µM; hit rate 69% among 6,200; shares compounds with SENP7 inh; recombinant SENP7, Z-RLRGG-aminoluciferin luminescence, 40 min
Casp3 select: caspase-3 protease inhibitors, confirmation, selectivity assay for SENP inhibitor project, biochemical, single concentration. hit rate 60% among 6,200. AID 488918, 2010. inhibition, % at 12.5 µM. purified caspase-3, Z-DEVD-aminoluciferin luminescence, 60 min. shares compounds with SENP7 inh;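 active = mean inhibition above about 50%, limit read from the data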;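 note: plate controls were enzyme with DMSO for no effect and wells without caspase-3 for full effect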
Target sequence (P42574 28-227 limits assumed): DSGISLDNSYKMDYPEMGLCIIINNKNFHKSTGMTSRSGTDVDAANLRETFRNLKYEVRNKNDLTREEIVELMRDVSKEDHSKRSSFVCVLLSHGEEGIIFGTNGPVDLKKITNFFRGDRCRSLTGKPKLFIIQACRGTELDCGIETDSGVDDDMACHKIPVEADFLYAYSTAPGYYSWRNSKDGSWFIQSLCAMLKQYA
SENP luc ctr: luminescence interference (SENP counter-screen); shares compounds with SENP7 inh; hit rate 39% among 6,200; Pre-incubated SENP8/Z-RLRGG-aminoluciferin, luciferase luminescence interference; inhibition, % at 12.5 µM;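 active = mean inhibition above about 50% when retested at one dose, limit read from the data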;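 note: plate controls were DMSO wells with completed reaction for no effect and substrate without enzyme for full effect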
Starred values were filed as active, the others as inactive; . = no result given.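 Rule for the calls, unless noted: active = mean inhibition above about 50% in the one-dose retest (limit read from the data); inactive = the rest.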

SMILES	SENP8 block-1	SENP7 inh	SENP6 block	SENP8 block-2	Platelet DG rel	SENP1 inh	SENP8 conf	SENP6 confirm	SENP7 confirm	Casp3 select	SENP luc ctr
COc1cc(-c2nccc3cc4c(cc23)OCO4)cc(OC)c1OC	.	.	.	-104.9	.	-1.6	.	.	.	.	.
Cc1ccc(NC(=O)N2CCc3ccccc32)cc1	89.0*	93.7*	85.7*	31.6	33.5	1.5	91.4*	93.5*	100.7*	94.4*	93.7*
N/C(=N\OC(=O)c1ccc2c(c1)OCO2)c1ccc(Cl)cc1	76.1*	-5.6	87.0*	0.0	-4.6	-1.3	23.3	67.6*	94.4*	86.2*	17.8
Cc1nc2ccc(NC(=O)c3sccc3C)cc2s1	59.9*	69.3*	84.9*	16.4	9.6	-1.3	70.7*	70.7*	90.0*	80.6*	73.1*
COc1cccc(/C=C/C(=O)OCC(=O)c2ccc(C)c(C)c2)c1OC	5.2	2.2	-0.8	-400.0	.	2.2	.	.	.	.	.
Cn1c(O)c(N=Nc2ccccc2)c2ccccc21	-1.3	2.2	2.8	2.9	1.8	1.8	.	.	.	.	.
Brc1ccc(N=NNc2ccccc2)cc1	12.0	20.4	51.2*	37.8	-3.1	0.2	67.8*	74.4*	88.5*	28.5	46.5
CN1CCN(C(=O)CN(C2CCCCC2)S(=O)(=O)c2ccc(Br)cc2)CC1	8.7	-0.3	6.6	-0.4	10.9	0.3	.	.	.	.	.
N#CCCC(CCC#N)(CCC#N)c1cc[n+](CCc2ccccn2)cc1	-2.3	0.7	-11.8	10.3	5.0	-0.1	.	.	.	.	.
O=C(Nc1nc2ccccc2s1)c1ccc(Cl)s1	66.7*	82.2*	76.7*	-289.1	3.9	3.3	13.5	49.5	50.6*	41.1	16.8
O=C(NCCCn1cccn1)C1CCC(=O)N(Cc2ccccc2F)C1 (stereo not drawn)	-8.6	13.0	-19.5	11.6	-4.6	-0.1	.	.	.	.	.
Cc1cccc(NC(=O)c2ccoc2C)n1	5.2	31.3	38.7	-5.2	5.4	0.1	.	.	.	.	.
Fc1ccc(OCc2cc(-c3ccccc3)no2)cc1	1.4	19.9	5.5	-0.6	0.7	2.0	.	.	.	.	.
COc1ccc2nc(NC(=O)c3ccc4ncsc4c3)sc2c1	-9.0	-12.0	-15.5	-337.3	14.4	-166.6	.	.	.	.	.
O=C(O)/C(=C\c1cccc(O)c1)c1ccc(S(=O)(=O)N2CCCC2)s1	1.8	-3.8	1.0	-5.5	.	1.6	.	.	.	.	.
O=C(/C=C/[C@H]1O[C@@H](n2ccc(=O)[nH]c2=O)[C@H](O)[C@@H]1O)NCCN1CCCCC1	.	.	.	15.3	.	4.6	.	.	.	.	.
O=C1CCN(Cc2ccccc2)CCN1CCOc1ccccc1	-5.1	-1.4	12.0	17.0	4.7	2.4	.	.	.	.	.
CCOC(=O)c1c(NC(=O)CN2CCN(c3ccc(Cl)cc3)CC2)sc(C)c1C	-8.7	54.9*	-15.0	-18.2	-11.1	-0.6	-0.8	4.8	8.5	3.6	2.0
O=C(O)c1ccc(N/N=C/c2cccc(F)c2)cc1	97.2*	84.3*	100.2*	-63.7	31.9	-29.0	99.6*	100.2*	103.5*	98.0*	98.6*
CC(=O)Nc1nc(=O)c2ccccc2s1	-5.1	2.3	-4.7	15.7	11.0	-0.6	.	.	.	.	.
Cc1cc(Cl)ccc1NC(=S)Nc1cccnc1	2.4	2.8	-14.0	27.4	0.5	0.6	.	.	.	.	.
C[C@@H](c1ccccc1)N1C[C@@H](COCc2ccccc2)Oc2cc(N3CCC[C@H]3CO)ccc2S1(=O)=O	.	.	.	-2.0	.	-7.2	.	.	.	.	.
COc1ccc(-c2nc3ccccc3s2)cc1	.	.	.	-217.9	.	-1.3	.	.	.	.	.
Cc1ccc(-n2ncc3c2ncn2c(C)nnc32)cc1C	46.9	-8.9	53.7*	-246.2	.	2.9	49.8	44.7	72.8*	75.5*	12.9
O=C(Nc1ccccc1)Nc1cccn(Cc2c(F)cccc2Cl)c1=O	54.9*	12.7	58.4*	-233.1	-0.5	-3.3	16.7	49.4	91.5*	50.1*	14.4
SMILES	SENP8 block-1	SENP7 inh	SENP6 block	SENP8 block-2	Platelet DG rel	SENP1 inh	SENP8 conf	SENP6 confirm	SENP7 confirm	Casp3 select	SENP luc ctr
COCC(=O)Nc1nc2ccc(C)cc2s1	30.0	57.8*	68.5*	1.6	0.1	0.4	66.6*	62.1*	88.2*	82.2*	63.7*
Nc1ccc2oc(-c3cccc(Br)c3)nc2c1	81.9*	89.5*	89.9*	-428.2	3.3	-3.9	57.5*	81.5*	97.6*	73.7*	44.9
COc1cccc(C(O)c2nc(-c3ccc(Cl)cc3)cs2)c1 (stereo not drawn)	.	.	.	10.9	.	3.0	.	.	.	.	.
O=C(Nc1ccc2c(c1)OCO2)c1ccc(Br)s1	59.9*	78.3*	74.1*	11.8	13.2	-11.5	71.6*	66.9*	91.5*	65.4*	70.8*
Cc1csc(NC(=O)c2ccc3nc[nH]c3c2)n1	68.6*	77.7*	81.7*	1.2	-0.8	1.7	11.6	75.2*	94.6*	88.4*	73.9*
C=C(C)[C@@H]1CC=C(CN2CCC(N3CCC(C(=O)N4CCCC4)CC3)CC2)CC1	3.2	2.4	-20.1	8.5	11.4	-10.6	.	.	.	.	.
O=C(O)Cc1ccc(-n2cccc2)cc1	-10.7	-0.7	-23.2	0.3	0.8	-1.3	.	.	.	.	.
COc1ccc(Cn2c3ccc(OC)cc3c3nc4ccccc4nc32)cc1	-3.1	-2.0	-4.3	12.6	-0.6	16.5	.	.	.	.	.
Cn1cccc1/C=C1\Cc2ccccc2C1=O	91.9*	92.9*	-7.9	-255.6	36.0	-34.4	66.5*	91.0*	99.2*	92.7*	36.1
CN1/C(=C/C(=O)c2cccs2)Sc2ccccc21	84.3*	82.9*	89.9*	-284.4	-6.3	-28.6	94.5*	94.3*	101.5*	93.9*	91.9*
O=C1C(=O)c2ccccc2C(O)=C1c1ccccc1F	0.2	3.6	-17.0	12.5	12.2	2.0	.	.	.	.	.
COc1cc(OC)c(C2Nc3cccc4cccc(c34)N2)c(OC)c1	23.2	4.8	58.4*	-290.3	0.7	-14.4	15.2	25.8	1.1	-3.2	-3.5
